Data on two compounds can be found in ChEMBL document CHEMBL4145683, “Total Synthesis and Structure-Activity Relationships Study of Odilorhabdins, a New Class of Peptides Showing Potent Antibacterial Activity” (J Med Chem, 2018).

The test system of experiment [1] is Klebsiella pneumoniae. Nature of the experiment: Antimicrobial activity against Klebsiella pneumoniae ATCC 13883 infected in neutropenic mouse pulmonary infection model assessed as reduction in lung bacterial load at 40 mg/kg, sc dosed 1 hr post infection and measured 8 hrs post infection relative to untreated control. The class given is functional. In a few lines:
(§1)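 Mice were acclimatized for 5 days and made neutropenic with intraperitoneal cyclophosphamide (150 mg/kg on day 4, 100 mg/kg on day 1 pre-infection). They were infected intranasally with 2 × 10^6 CFU/mouse. At 1 h, a single SC dose was given in 10 mL/kg (6 mice/dose). […] A pretreatment group was sampled at 1 h. At 8 h, lungs were homogenized and plated on TSA for CFU. Analysis was one-way ANOVA with Dunnett's test vs vehicle.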

Experiment [2] relates to Klebsiella pneumoniae. Nature of the experiment: Antimicrobial activity against Klebsiella pneumoniae ATCC 13883 infected in neutropenic mouse pulmonary infection model assessed as reduction in lung bacterial load at 80 mg/kg, sc dosed 1 hr post infection and measured 8 hrs post infection relative to untreated control. It is filed as functional. The method, boiled down: as §1

For experiment [3], the system named is Klebsiella pneumoniae. The experiment in a line: Antimicrobial activity against Klebsiella pneumoniae ATCC 43816 by broth microdilution method. It is filed as functional. As to conditions: Klebsiella pneumoniae, ATCC 43816; read-out: MIC. In a few lines:
(§2)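 Broth microdilution MIC per CLSI M07-A10, with inoculum prepared by direct colony suspension. Reference strains were from ATCC and NCTC.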

Experiment [4] relates to Klebsiella pneumoniae. The experiment in a line: Antimicrobial activity against Klebsiella pneumoniae ATCC 13883 by broth microdilution method. The class given is functional. The method, boiled down: as §2
The test system of experiment [5] is Klebsiella pneumoniae. Nature of the experiment: Antimicrobial activity against Klebsiella pneumoniae ATCC BAA-1905 by broth microdilution method. The class given is functional. The method, boiled down:
as §2

For experiment [6], the system named is Klebsiella pneumoniae. Nature of the experiment: Antimicrobial activity against Klebsiella pneumoniae ATCC BAA-1904 by broth microdilution method. It is filed as functional. The method, boiled down:
as §2

The test system of experiment [7] is Klebsiella pneumoniae. The experiment in a line: Antimicrobial activity against Klebsiella pneumoniae NCTC 13438 by broth microdilution method. The class given is functional. In a few lines:
as §2
A general note: Dilution methods test growth across graded concentrations, often in twofold steps.

In experiment [8] the test system is Klebsiella pneumoniae. The experiment in a line: Antimicrobial activity against Klebsiella pneumoniae NCTC 13439 by broth microdilution method. The class given is functional. The method, boiled down: as §2
The subject of experiment [9] is Klebsiella pneumoniae. Nature of the experiment: Antimicrobial activity against Klebsiella pneumoniae ATCC BAA-2146 by broth microdilution method. It is filed as functional. In a few lines:
as §2

The subject of experiment [10] is Klebsiella pneumoniae. Nature of the experiment: Antimicrobial activity against Klebsiella pneumoniae ATCC BAA-2472 by broth microdilution method. It is filed as functional. The method, boiled down: as §2
In experiment [11] the test system is Klebsiella pneumoniae. Nature of the experiment: Antimicrobial activity against Klebsiella pneumoniae ATCC BAA-2473 by broth microdilution method. The class given is functional. In a few lines: as §2
In experiment [12] the test system is Klebsiella pneumoniae. The experiment in a line: Antimicrobial activity against Klebsiella pneumoniae NCTC 13443 by broth microdilution method. The class given is functional. In a few lines:
as §2

The test system of experiment [13] is Klebsiella pneumoniae. The experiment in a line: Antimicrobial activity against Klebsiella pneumoniae NCTC 13442 by broth microdilution method. The class given is functional. The method, boiled down: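 CLSI broth microdilution with direct colony suspension inoculum, per CLSI M07-A10. Reference strain taken from the NCTC collection.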
The test system of experiment [14] is Escherichia coli. Nature of the experiment: Antimicrobial activity against Escherichia coli ATCC BAA-2340 by broth microdilution method. The class given is functional. The method, boiled down:
as §2

In experiment [15] the test system is Escherichia coli. Nature of the experiment: Antimicrobial activity against Escherichia coli ATCC BAA-2452 by broth microdilution method. The class given is functional. The method, boiled down:
as §2

Experiment [16] relates to Escherichia coli. The experiment in a line: Antimicrobial activity against Escherichia coli ATCC BAA-2469 by broth microdilution method. It is filed as functional. In a few lines:
as §2

Experiment [17] deals with Klebsiella pneumoniae. The experiment in a line: Antimicrobial activity against Klebsiella pneumoniae ATCC 13883 infected in neutropenic mouse pulmonary infection model assessed as reduction in lung bacterial load at 30 mg/kg, iv dosed 1 hr post infection and measured 8 hrs post infection relative to untreated control. The class given is functional, organism-based. The method, boiled down: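 Neutropenia induced by intraperitoneal cyclophosphamide (150 mg/kg day 4, 100 mg/kg day 1 before infection); intranasal infection at 2 × 10^6 CFU/mouse. Single iv dose at 10 mL/kg given 1 h post-infection. An untreated group was sacrificed at 1 h for baseline burden. At 8 h, lungs were homogenized, serially diluted and plated on TSA for CFU. Comparison versus vehicle by one-way ANOVA with Dunnett's test.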

Experiment [18] relates to Escherichia coli. Nature of the experiment: microbe, parasite or virus in culture. As to conditions: ATCC 25922.

The structures appear in SMILES notation. ≈ marks a conversion by molar mass, not a printed value. Calls of active or inactive are those of the source. No cut-off for these calls is given here. Where only a bound is given, the exact number is not on record here.

As for `C[C@H](NC(=O)[C@@H](NC(=O)[C@@H](N)CCCCN)[C@@H](O)CN)C(=O)NCC(=O)N[C@H](CCCN)C(=O)N1CCC[C@H]1C(=O)N[C@@H](Cc1cnc[nH]1)C(=O)N[C@@H](CCCCN)C(=O)N/C(=C\CCNC(=N)N)C(=O)O.Cl`, the Activity in the experiment on Klebsiella pneumoniae [1] is recorded as 2 log10CFU/ml; in the experiment with Klebsiella pneumoniae [2] it was 3 log10CFU/ml.

As to `O=C(O)c1cn(C2CC2)c2cc(N3CCNCC3)c(F)cc2c1=O` [CIPROFLOXACIN], the MIC in the experiment with Klebsiella pneumoniae [3] was ≤ 0.125 µg/mL; in the experiment with Klebsiella pneumoniae [4] it was 0.5 µg/mL (≈ 1.51 µM); in the experiment with Klebsiella pneumoniae [5], > 64 µg/mL; in the experiment with Klebsiella pneumoniae [6], 0.5 µg/mL (≈ 1.51 µM); in the experiment with Klebsiella pneumoniae [7], > 64 µg/mL; in the experiment on Klebsiella pneumoniae [8], 32 µg/mL (≈ 96.6 µM). Besides, the MIC was > 64 µg/mL against Klebsiella pneumoniae [9]; > 64 µg/mL in the experiment with Klebsiella pneumoniae [10]; > 64 µg/mL against Klebsiella pneumoniae [11]; > 64 µg/mL against Klebsiella pneumoniae [12]; 8 µg/mL (≈ 24.1 µM) in the experiment with Klebsiella pneumoniae [13]; > 64 µg/mL against Escherichia coli [14]. Further, the MIC against Escherichia coli [15] was < 0.125 µg/mL; against Escherichia coli [16], > 64 µg/mL; in the experiment on Escherichia coli [18], < 0.25 µg/mL. Besides, in the experiment with Klebsiella pneumoniae [17], the outcome was Active.
